ChEMBL document CHEMBL3352271, “Antitrypanosomal quinoline alkaloids from the roots of Waltheria indica” (J Nat Prod, 2014)

Tests used:
[1] = Selectivity index, ratio of IC50 against rat L6 cells to IC50 against Trypanosoma cruzi Tuluhaen C2C4; format: toxicity, cell-based; settings: read-out: Ratio IC50
How it was run: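 Selectivity index calculated as the IC50 for L6 cytotoxicity divided by the IC50 for antitrypanosomal activity against T. cruzi amastigotes (Tulahuen C4).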

L6 = experiment: Cytotoxicity against rat L6 cells; format: cell-based
[2] = system: Trypanosoma brucei rhodesiense; experiment: Antitrypanosomal activity against Trypanosoma brucei rhodesiense STIB900 trypomastigote forms; format: functional, organism-based
Trypanosoma cruzi = experiment: Antitrypanosomal activity against LacZ expressing Trypanosoma cruzi Tuluhaen C2C4 amastigotes; format: functional, organism-based
[3] = system: Trypanosoma brucei brucei; experiment: Antitrypanosomal activity against Trypanosoma brucei brucei NYSM bloodstream forms incubated for 46 hrs by alamar blue assay; format: functional, organism-based
How it was run: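 Bloodstream parasites grown in HMI-9 medium with 10% FCS, wild type. Plated at a final density of 0.5 × 10^5 cells/mL with compound dilutions for 46 h, then AlamarBlue added for 2 more h. Fluorescence read at excitation 530 nm, emission 584 nm. IC50 from nonlinear sigmoidal dose–response fit; triplicate runs, reported ± SD.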

Row | Structure (SMILES) | IC50 [2] [µM] | IC50 (Trypanosoma cruzi) [µM] | IC50 [3] [µM] | selectivity ratio [1] | IC50 (L6) [µM]
1 | CCCCCCCC[C@@H]1CCCc2[nH]c(C)c(OC)c(=O)c21 | 32.6 | 0.49 | > 100 | 1.5 | 0.75
2 | CCCCCCCC[C@H]1CC[C@@H](OC)c2[nH]c(C)c(OC)c(=O)c21 | 38.5 | 0.23 | 80.3 | 4 | 0.91
3 | CCCCCCCC[C@H]1CC[C@@H](OC)c2c1c(=O)c(OC)c(C)n2OC | 45.8 | 0.04 | > 100 | 1.8 | 0.07
4 | COc1c(OC)c(C)[n+]([O-])c2c1[C@H](CCCCCc1ccccc1)CCC2 | 55.7 | 3.1 |  | 13.5 | 41.1
5 | CCCCCCCC[C@H]1CCC(=O)c2[nH]c(C)c(OC)c(=O)c21 | 14.3 | 0.17 | > 100 | 1080 | 184
6 | Cc1ccc(C(=O)Nc2ccc(S(=O)(=O)O)c3cc(S(=O)(=O)O)cc(S(=O)(=O)O)c23)cc1NC(=O)c1cccc(NC(=O)Nc2cccc(C(=O)Nc3cc(C(=O)Nc4ccc(S(=O)(=O)O)c5cc(S(=O)(=O)O)cc(S(=O)(=O)O)c45)ccc3C)c2)c1 [SURAMIN] |  |  | 0.31 |  | 

Continued by falling IC50 (Trypanosoma cruzi), values first:

Row | IC50 [2] [µM] | IC50 (Trypanosoma cruzi) [µM] | IC50 [3] [µM] | Structure (SMILES) | selectivity ratio [1] | IC50 (L6) [µM]
7 |  | 2.9 |  | O=C(Cn1ccnc1[N+](=O)[O-])NCc1ccccc1 [BENZNIDAZOLE] |  | 
8 | 87.9 | 2.2 | > 100 | CCCCCCCC[C@@H]1CCCc2c1c(=O)c(OC)c(CO)n2OC | 10.1 | 22.1
9 | 38.6 | 1.1 | 31 | CCCCCCCCc1ccc(OC)c2[nH]c(C)c(OC)c(=O)c12 | 22.7 | 25.7
10 | 53.3 | 0.1 | > 100 | CCCCCCCC[C@H]1CCCc2c1c(=O)c(OC)c(C)n2OC | 1.9 | 0.19
11 | 35.9 | 0.04 |  | COc1c(C)n(OC)c2c(c1=O)[C@@H](CCCCCc1ccccc1)CC[C@H]2OC | 6.5 | 0.26
12 | 30.4 | 0.02 | 24.1 | COc1c(C)n(OC)c2c(c1=O)[C@@H](CCCCCc1ccccc1)CCC2 | 33.8 | 0.64
